Source: PubChem
A selection: hits, their analogues and other compounds. The true share with any hit is near 6.4%.
PLK1 PBD inh: inhibitors of human Plk1 polo box domain binding. inhibition, %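 (tested at about 20 µM)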. 0.13% of 97,000 active. Plk1 PBD phosphopeptide binding, fluorescence polarization. P53350; in the data active = inhibition above about 34%, passing the limit was not always enough
PLK1 kinase inh: inhibitors of human PLK1 kinase. P53350. recombinant PLK1 kinase, TR-FRET peptide phosphorylation. inhibition, % at 10 µM. 0.53% of 97,000 active;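 active = inhibition of 50% or more in the single-concentration screen; inactive = inhibition below 50%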;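 note: 0% = DMSO max control and 100% = H-89 dihydrochloride min control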
PostGolgi ctrl: inhibits growth of the yeast control strain | efflux-deficient yeast background strain, growth absorbance A615, 16 h | 5% of 98,000 active | inhibition, % at 10 µM
EphB4 antag: antagonists of human EphB4-ephrin-B2 interaction; P54760; EphB4 LBD / TNYL-RAW-Alexa532 peptide, fluorescence polarization; inhibition, % at 7 µM; 0.15% of 97,000 active;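 active = inhibition above the screen-wide mean inhibition plus 3 SD, cut at about 15% in these data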;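 note: 0% = DMSO wells and 100% = excess unlabeled TNYL-RAW peptide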
PostGolgi yeast: growth inhibition of a yeast mutant, post-Golgi transport screen | post-Golgi transport phenotypic cell assay | inhibition, % at 10 µM | 0.9% of 98,000 active;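 note: yeast cells grown in 1536-well plates; yeast grown about 18 h at 30C before absorbance read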
HIV Rev-RRE inh: inhibitors of HIV-1 Rev-RRE RNA interaction | inhibition, % at 8 µM | Rev peptide-RRE RNA binding, FRET | 0.79% of 97,000 active | AID 704 | P05866;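 active = inhibition above the screen-wide mean plus 3 SD, cut at about 35% in these data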;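 note: 0% = median DMSO wells and 100% = median Neomycin B control wells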
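Material: labelled RRE RNA duplex and labelled Rev peptide / Buffer or medium: HEPES pH 7.5 salt buffer with EDTA / Compound dosing: single point, 8 µM final nominal compound concentration / Benchmarks: DMSO low control, neomycin B high control / Timing: 5 min preincubation and 15 min binding, 25 °C / Technique: FRET fluorescence readout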
The depositor's hits bear a star; . = no result given; [ ] = remark or other dose. Cut-off read from the data, not from the text of the source, unless noted: active = inhibition above about 30%; inactive = the rest.

SMILES	PLK1 PBD inh	PLK1 kinase inh	PostGolgi ctrl	EphB4 antag	PostGolgi yeast	HIV Rev-RRE inh
COc1cccc(C=Nc2cc(C)on2)c1O	.	.	20	.	0	.
COC(=O)c1cc(NS(=O)(=O)c2ccc(NC(C)=O)cc2)cc(C(=O)OC)c1	-5	5	2	3	-5	0
O=C(NC(C(=O)c1ccccc1)n1ccc(=O)[nH]c1=O)c1ccccc1 (centres undefined)	-7	0	30*	-9	14	5
O=C(Oc1cccc(Nc2ncnc3ccccc23)c1)c1ccccc1Cl	27	-12	69*	-8	-1	9
Nc1c(C(=O)c2ccccc2)oc2ccccc12	-2	-7	2	5	8	2
COc1cccc2c(=O)c3c(cnn3C)n(C)c12	11	-9	-6	-3	42*	5
O=C1S/C(=C/c2ccc(N3CCOCC3)o2)C(=O)N1Cc1c(F)cccc1Cl	-195	-23	5	-1	5	126*[fluorescence artefact?]
CCOCCCNC(=O)C1c2ccccc2C(=O)N2CCc3ccccc3C12 (centres undefined)	3	28	2	-11	-1	4
O=C1c2cnccc2CN1Cc1ccccc1	5	-7	2	7	-4	11
CCn1ncc(Br)c1C(=O)Nc1ccc(C(=O)OC(C)C)cc1	0	3	5	2	-7	12
O=c1[nH]c2cc3c(cc2cc1CN(Cc1nnnn1CC1CCCO1)C1CCCCC1)OCO3 (centres undefined)	12	-11	10	-9	5	39*
COc1ccc2nc3sc(C(=O)NCc4cccs4)c(N)c3cc2c1	3	14	8	-3	3	40*
Cc1ccc(N2C(=O)/C(=C\c3ccco3)SC2=S)cc1	-21	-10	32*	1	-6	9
CCCN1C(=O)/C(=C/c2ccc(C)o2)SC1=Nc1ccc(OC)cc1	-30	-5	9	-7	4	2
Cc1cccc(OCCCC(=O)Nc2ccc(N3CCOCC3)cc2)c1	-5	-14	-1	-3	2	2
COC(=O)CNc1nc(-c2cccnc2)nc2ccccc12	.	.	12	.	0	.
CCC1CCCCN1c1nc(-c2ccncc2)nc2ccccc12 (centres undefined)	-6	12	75*	1	9	7
CS(=O)(=O)c1nc(-c2ccccc2)cc(C(F)(F)F)n1	.	.	51*	.	26	.
NS(=O)(=O)c1ccc(NCc2cc(Cl)ccc2OCc2ccccc2F)cc1	-12	-14	39*	-1	2	11
Cc1csc(=Nc2ccc(S(=O)(=O)N3CCOCC3)cc2)n1Cc1ccco1	30	-12	44*	1	-1	3
Cc1cc(NS(=O)(=O)c2ccc(NC(=O)c3cc(-c4cccnc4)nc4ccc(Cl)cc34)cc2)no1	-17	-3	35*	-9	-6	0
O=C(Nc1nccs1)Oc1ccccc1	-17	-21	37*	-6	-5	0
Cc1cc(C)c2c(c1)-c1cc(C)nn1C(c1ccc3c(c1)OCO3)N2 (centres undefined)	9	-8	47*	-2	16	-1
Cc1cc(C)c(C)c(OCCCCn2cnc3ccccc3c2=O)c1	-21	-5	37*	4	-6	16
O=C(CO/N=C/c1cccc([N+](=O)[O-])c1)Nc1ccc2ccccc2c1	8	-12	8	-7	-6	11
SMILES	PLK1 PBD inh	PLK1 kinase inh	PostGolgi ctrl	EphB4 antag	PostGolgi yeast	HIV Rev-RRE inh
Cc1ccc(-c2[nH]nc(N)c2N=Nc2cccc(Cl)c2C)cc1	8	-6	45*	-4	15	17
Cc1cc(C)cc(OCC(=O)N2CCCCCC2)c1	9	-7	34*	-14	-11	-4
Cc1[nH]c2ccccc2c1Cc1nnc(SCc2ccccc2)o1	-20	-9	35*	-3	11	8
O=C(O)CCCc1nc(-c2ccccc2)no1	-15	-5	-1	0	-2	11
CCOC(=O)N1CCN(c2nc(-c3ccc(Cl)cc3)cs2)CC1	.	.	7	.	-1	.
CCC1Oc2ccc(C)cc2N(CC(=O)NCc2cc(OC)ccc2OC)C1=O (centres undefined)	.	.	14	.	-2	.
COc1ccc(-c2cc3nc(C)cc(N4CC(C)CC(C)C4)n3n2)cc1 (centres undefined)	-14	-14	.	-2	.	8
O=C(NC(=S)Nc1cccc(Cl)c1N1CCCCC1)c1ccco1	-8	-25	37*	-3	22	1
Cc1ccc(-c2[nH]nc3c2C(c2ccsc2)C(C#N)=C(N)O3)cc1 (centres undefined)	-6	2	13	3	-2	9
O=c1cc2c(nn1Cc1c(Cl)cccc1Cl)-c1ccccc1CC2	-5	-15	32*	6	16	4
CCC(C)NC(=O)CSC1=Nc2ccccc2C2=NC(CC(=O)NCc3ccccc3)C(=O)N12 (centres undefined)	-31	-14	-3	-4	-1	1
Cc1ccccc1Sc1c(C#N)c(-c2ccccc2)nn1C	-33	-10	8	2	-7	15
CCc1ccc(/C=N/NC(=O)c2cc(C3CC3)nc3ccc(Br)cc23)s1	13	-9	13	0	-5	9
Cc1cccc(-c2noc(CCCC(=O)Nc3cccnc3)n2)c1	0	-10	6	-3	-5	7
COCCN(Cc1cc2cccc(C)c2[nH]c1=O)C(=O)c1ccccc1	19	-4	35*	-6	6	-3
CCOC(=O)/C(C#N)=C1/C=Nc2ccccc2N1	-3	-12	41*	-12	-3	22
COc1ccc(-n2c(NC(=O)c3ccco3)c(C#N)c3nc4ccccc4nc32)cc1	12	-7	9	-1	6	37*
CC(C)c1ccc2oc(=O)cc(CN3CCN(c4ccc(F)cc4)CC3)c2c1	-21	10	33*	1	5	0
O=C(CCSc1ccc(Cl)cc1)NC12CC3CC(CC(C3)C1)C2	-20	-11	43*	4	9	16
C=CCOc1ccc(CNc2nccs2)cc1OCC	3	-1	.	2	.	-2
O=C(NNc1cccc(Cl)n1)Nc1ccccc1Cl	-29	-8	14	3	-7	4
O=C(Nc1ncc(Cc2cccc(Cl)c2Cl)s1)c1ccc([N+](=O)[O-])cc1	-41	-5	17	-8	2	1
N#Cc1c(N)oc(-c2ccc3c(c2)OCO3)c1-c1ccc2c(c1)OCO2	-36	-9	22	1	-3	14
CCNC(=O)N(C(=O)NCC)n1c(C)nnc1C	-4	-6	4	-6	3	6
CCCOc1cccc(C(=O)Nc2cc(NC(=O)c3ccco3)ccc2OC)c1	-15	-13	41*	4	-4	4
CCCN(CCC)CCNC(=O)CS(=O)Cc1nc(-c2ccc(C)cc2)oc1C (centres undefined)	5	-13	9	5	3	-1
